Measurements: ChEMBL document CHEMBL5325455, “Daphnanes diterpenes from the latex of Hura crepitans L. and their PKCζ-dependent anti-proliferative activity on colorectal cancer cells” (Bioorg Med Chem, 2023)
Active and inactive are the calls of the source. The rule behind the calls is not given here.

Legend:
Zika virus = assay: Antiviral activity against ZIKV expressing GFP reporter gene measured 24 hrs post infection; format: functional, organism-based
How it was run: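 Cells in 96-well plates were exposed to serial concentrations starting at 50 µg/mL and infected with GFP-reporter Zika virus at MOI 1. At 24 h post-infection, cells were fixed in 3.7% PFA and GFP-positive cells were counted by flow cytometry.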

Caco-2 [1] = assay: Cytostatic activity against human Caco-2 cells assessed as inhibition of cell growth at 1 ug/ml incubated for 48 hrs by MTS assay; format: functional, cell-based; conditions: dose 1.0 µg/ml
How it was run: (§1)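 Caco-2 cells were seeded at 40 000/well 48 h before dosing. Compound was diluted from a 10 mg/mL DMSO stock into medium (0.125, 0.5 or 1 µg/mL final; DMSO ≤0.01%) and added in triplicate for 48 h. Viability was read by MTS absorbance at 490 nm and expressed relative to the DMSO control.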

SARS-CoV-2 = assay: Antiviral activity against SARS-CoV-2 assessed as reduction in progeny production measured 24 hrs post infection by PFU assay; format: functional, organism-based; conditions: Severe acute respiratory syndrome coronavirus 2, 24 h
Caco-2 [2] = assay: Cytotoxicity against human Caco-2 cells assessed as cell death; format: functional, cell-based
Caco-2 [3] = assay: Cytostatic activity against human Caco-2 cells assessed as inhibition of cell growth at 1 ug/ml incubated for 48 hrs by MTS assay relative to control; format: functional; how it was run: as §1
Caco-2 [4] = assay: Upregulation of PKCdelta protein expression in human Caco-2 cells at 1 ug/ml incubated for 48 hrs by Western blot analysis; format: functional, cell-based; conditions: dose 1.0 µg/ml
How it was run: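 Caco-2 cells, 0.25 × 10^6 per well, seeded 48 h before treatment; DMSO vehicle control. Optional 15 min pretreatment with 0.2 µM Gö6976. Cells lysed on ice after 48 h in pH 7.4 Tris/NaCl/Triton/EDTA buffer with protease and phosphatase inhibitors. 30 µg protein run on 4–15% SDS-PAGE, blotted to nitrocellulose, ECL detection. pSer664 and total PKCδ probed, ratio quantified, actin as loading control; one experiment.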

[5] = tested on: Colorectal epithelial cell; assay: Cytostatic activity against human Colorectal epithelial cells isolated from patient with well-differentiated colonic adenocarcinoma cultured as organoids at 1 ug/ml incubated for 48 hrs by CellTiter-Glo luminescence assay; format: functional, cell-based; conditions: dose 1.0 µg/ml
How it was run: (§2)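 Primary colonic epithelial cells (3 control and 2 CRC patients) were expanded as organoids or spheroids in Matrigel with EGF/noggin/Wnt3a/R-spondin medium. Single cells were seeded at 2500/well and allowed 48 h to form colonoids, then exposed for 48 h at 0.01, 0.1 or 1 µg/mL, with 5FdU at 1 µg/mL as positive control. Viability was read by CellTiter-Glo luminescence versus DMSO or medium control.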

[6] = tested on: Colorectal epithelial cell; assay: Cytostatic activity against human Colorectal epithelial cells isolated from left colon of patient with recurrent diverticulitis cultured as organoids at 1 ug/ml incubated for 48 hrs by CellTiter-Glo luminescence assay; format: functional, cell-based; conditions: dose 1.0 µg/ml; how it was run: as §2
[7] = tested on: Colorectal epithelial cell; assay: Cytostatic activity against human Colorectal epithelial cells isolated from patient with fistulized sigmoiditis cultured as organoids at 1 ug/ml incubated for 48 hrs by CellTiter-Glo luminescence assay; format: functional, cell-based; conditions: dose 1.0 µg/ml; how it was run: as §2
[8] = tested on: Colorectal epithelial cell; assay: Cytostatic activity against human Colorectal epithelial cells isolated from left colon of patient with sigmoido-vaginal fistula for diverticulitis cultured as organoids at 1 ug/ml incubated for 48 hrs by CellTiter-Glo luminescence assay; format: functional, cell-based; conditions: dose 1.0 µg/ml; how it was run: as §2
[9] = tested on: Colorectal epithelial cell; assay: Cytostatic activity against human Colorectal epithelial cells isolated from patient with well-differentiated colonic adenocarcinoma and undergone nine courses of chemotherapy cultured as organoids at 1 ug/ml incubated for 48 hrs by CellTiter-Glo luminescence assay; format: functional, cell-based; conditions: dose 1.0 µg/ml; how it was run: as §2

## C=C(C)[C@]1(O)C[C@@H](C)[C@]2(O)[C@H]([C@H]1O)[C@@H]1O[C@]1(COC(=O)CCCCCCCCCC(C)/C=C/CCCCC)[C@@H](O)[C@]1(O)C(=O)C(C)=C[C@H]12 (stereo not given in full)
Zika virus
  IC50: > 50 µM
Caco-2 [1]
  Activity: inactive
SARS-CoV-2
  IC50: 34.2 µM
Caco-2 [2]
  Activity: inactive

## C=C(C)[C@]12C[C@@H](C)[C@@]34O[C@](/C=C/C=C/C(=O)CCCCCCCC)(O[C@@H]1[C@@H]3[C@@H]1O[C@]1(CO)[C@@H](O)[C@]1(O)C(=O)C(C)=C[C@H]14)O2
Zika virus
  IC50: > 50 µM
Caco-2 [3]
  inhibition at 1 µg/mL: ~25%
SARS-CoV-2
  IC50: 50.2 µM
Caco-2 [2]
  Activity: inactive

## C=C(C)[C@]12C[C@@H](C)[C@@]34O[C@](/C=C/C=C/[C@H](O)CCCCCCCC)(O[C@@H]1[C@@H]3[C@@H]1O[C@]1(CO)[C@@H](O)[C@]1(O)C(=O)C(C)=C[C@H]14)O2
Caco-2 [3]
  inhibition at 1 µg/mL: ~25%
Caco-2 [2]
  Activity: inactive

## C=C(C)[C@]12C[C@@H](C)[C@@]34O[C@](/C=C/[C@H](O)[C@@H](O)CCCCCCCCC)(O[C@@H]1[C@@H]3[C@@H]1O[C@]1(CO)[C@@H](O)[C@]1(O)C(=O)C(C)=C[C@H]14)O2
Caco-2 [1]
  Activity: Active
Caco-2 [2]
  Activity: inactive

## Cn1c2ccccc2c2c3c(c4c5ccccc5n(CCC#N)c4c21)CNC3=O
Caco-2 [4]
  Activity: Active

## C=C(C)[C@]12C[C@@H](C)[C@@]34O[C@](/C=C/C=C\C(=O)CCCCCCCC)(O[C@@H]1[C@@H]3[C@@H]1O[C@]1(CO)[C@@H](O)[C@]1(O)C(=O)C(C)=C[C@H]14)O2
Caco-2 [3]
  inhibition at 1 µg/mL: ~25%
Caco-2 [2]
  Activity: inactive

## O=c1[nH]c(=O)n([C@H]2C[C@H](O)[C@@H](CO)O2)cc1F
[5]
  Activity: inactive
[6]
  Activity: inactive
[7]
  Activity: inactive
[8]
  Activity: inactive
[9]
  Activity: inactive
